These results are taken from ChEMBL document CHEMBL3414501, “New platelet aggregation inhibitors based on pyridazinone moiety” (Eur J Med Chem, 2015).

Holding throughout (format): functional, cell-based
Assay [1] is described as follows: Antiplatelet activity in human platelet assessed as inhibition of collagen-induced platelet aggregation incubated for 5 mins prior to collagen challenge measured over 5 mins by turbidimetric method. An outline of the steps:
(§1)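 Washed human platelets from buffy coat, resuspended in Tyrode-HEPES pH 7.4 with 2 mM CaCl2. Compound in DMSO preincubated with platelets, then collagen (2-4 μg/mL), CRP, thrombin, U-46619 or ionomycin added. Light transmission followed over 5 min in a dual-channel aggregometer (Born turbidimetry); aggregation taken as maximal transmission change. Non-collagen agonists tested at 20 μM compound; at least four experiments in duplicate.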

In assay [2] the test system is Platelet. In words: Antiplatelet activity in human platelet assessed as inhibition of CRP-XL-induced activated Gp2b/3a expression incubated for 5 mins prior to CRP-XL challenge measured after 15 mins by flow cytometry. In a few lines: (§2)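 Washed platelets from donor buffy coat in modified Tyrode-HEPES (pH 7.4, 2 mM Ca2+), pre-incubated 5 min with DMSO or compound. Flow cytometry: CRP-XL stimulation with FITC-PAC-1 for 15 min at room temperature, 10,000 events, PAC-1 mean fluorescence and % positive platelets. Phosphotyrosine: CRP-XL 5 μg/mL, SDS/EDTA (2%/1 mM final) lysates, immunodot blot with 4G10, HRP secondary, chemiluminescence.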

The subject of assay [3] is Platelet. In words: Antiplatelet activity in human platelet assessed as inhibition of CRP-XL-induced platelet aggregation at 20 uM incubated for 5 mins prior to CRP-XL challenge measured over 5 mins by […]. An outline of the steps:
as §1

Assay [4] has as its system Platelet. In words: Antiplatelet activity in human platelet assessed as inhibition of ionomycin-induced platelet aggregation at 20 uM incubated for 5 mins prior to U-46619 challenge measured over 5 mins by […]. As to conditions: in the assay text read “ionomycin challenge” for “U-46619 challenge”. In a few lines: as §1
Assay [5] deals with Platelet. In words: Antiplatelet activity in human platelet assessed as inhibition of thrombin-induced platelet aggregation at 20 uM incubated for 5 mins prior to thrombin challenge measured over 5 mins by […]. In a few lines: as §1
In assay [6] the test system is Platelet. In words: Antiplatelet activity in human platelet assessed as inhibition of U-46619-induced platelet aggregation at 20 uM incubated for 5 mins prior to U-46619 challenge measured over 5 mins by […]. In a few lines:
as §1

Assay [7] deals with Platelet. In words: Antiplatelet activity in human platelet assessed as inhibition of CRP-XL-induced phosphotyrosine level incubated for 5 mins prior to CRP-XL challenge measured after 5 mins by immunodot blot analysis. In a few lines:
as §2

Activity calls are given as the source filed them. The rule behind the calls is not given here.

In the case of `CC(C)(C)[Si](OCc1ccnn(Cc2ccccc2)c1=O)(c1ccccc1)c1ccccc1`, the half-inhibitory concentration (IC50) in assay [1] is 1.31 µM.

For `O=c1c(COCc2ccccc2)ccnn1Cc1ccccc1`, in assay [1], the half-maximal inhibitory concentration (IC50) was 17.5 µM.

For the compound `O=c1cc2c(n[nH]1)CCCO2`, the IC50 in assay [1] is > 100 µM.

With `O=c1cc(CO)cnn1Cc1ccccc1`, in assay [1], the IC50 was > 100 µM.

On to `O=C1CC2OCCC2=NN1` (configuration not stated), for which the IC50 in assay [1] was determined as 70.6 µM.

With `O=c1cc(COCc2ccccc2)cnn1Cc1ccccc1`, in assay [1], the IC50 was 3.75 µM.

On to `O=c1c(CBr)ccnn1Cc1ccccc1`, for which the IC50 in assay [1] is > 100 µM.

With `O=c1cc(CBr)cnn1Cc1ccccc1`, in assay [1], the half-inhibitory concentration (IC50) was > 100 µM.

Consider `O=C1CC2OCCCC2=NN1` (configuration not stated), for which the half-inhibitory concentration (IC50) in assay [1] was > 100 µM.

On to `CC(C)(C)[Si](OCc1cnn(Cc2ccccc2)c(=O)c1)(c1ccccc1)c1ccccc1`, for which the inhibition entry with Platelet [2] and with Platelet [3] was “Active” each time. Moreover, the inhibition entry in the assay on Platelet [4], in the assay on Platelet [5] and in the assay on Platelet [6] was “inactive” each time. The 50% inhibitory concentration (IC50) in assay [1] amounted to 0.55 µM. For the same compound, the inhibition entry with Platelet [7] was “Dose-dependent effect”.

Consider `O=c1c(CO)ccnn1Cc1ccccc1`, for which, in assay [1], the IC50 was > 100 µM.

The term IC50 denotes the concentration needed to halve the response being measured.
